In ChEMBL document CHEMBL4024746, “Nonpyrogenic Molecular Adjuvants Based on norAbu-Muramyldipeptide and norAbu-Glucosaminyl Muramyldipeptide: Synthesis, Molecular Mechanisms of Action, and Biological Activities in Vitro and in Vivo” (J Med Chem, 2017):
Calls of active or inactive are those of the source. The calls are words filed in the database; no cut-off is given here.

Key:
Oryctolagus cuniculus [1] = experiment: Pyrogenic activity in Chinchilla rabbit assessed as change in maximum body temperature at 100 nmol/kg, iv using micellar foemulation measured at 30 mins time intervals; type: toxicity, organism-based; conditions: in vivo, 0.5 h
Summary of the method: (§1)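 Standard rabbit pyrogenicity test, three animals per group, iv or modified sc application of free (micellar) or liposomal formulations. Maximum temperature rise (+ΔTmax) summed per group; sum below 1.1 °C classed as nonpyrogenic. Temperature followed a further 24 h for delayed pyrogenicity.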

Oryctolagus cuniculus [2] = experiment: Toxicity in Chinchilla rabbit assessed as weight loss at 100 nmol/kg, iv using micellar formulation measured up to 2 months post dose; type: organism-based; conditions: in vivo
Oryctolagus cuniculus [3] = experiment: Toxicity in Chinchilla rabbit assessed as skin irritation at 100 nmol/kg, iv using micellar formulation measured up to 2 months post dose; type: organism-based; conditions: in vivo
[4] = biological target: Nucleotide-binding oligomerization domain-containing protein 2 (Homo sapiens) (UniProt Q9HC29); experiment: Agonist activity at human NOD2 receptor expressed in mouse Raw-Blue reporter cells at 10 uM after 48 hrs by SEAP reporter gene assay; type: cell-based
Summary of the method: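 RAW 264.7-derived RAW-Blue cells carrying an NF-κB/AP-1-inducible SEAP reporter, exposed to compounds at 10 μM for 48 h. Colorimetric SEAP read-out at 650 nm. MDP serves as positive control. ANOVA with Dunnett's test versus untreated cells and versus MDP.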

[5] = biological target: T1, Nucleotide-binding oligomerization domain-containing protein 1 (Homo sapiens) (UniProt Q9Y239); experiment: Agonist activity at human NOD1 receptor expressed in HEK-Blue reporter cells at 10 uM after 48 hrs by SEAP reporter gene assay; type: cell-based
T1 sequence (whole entry): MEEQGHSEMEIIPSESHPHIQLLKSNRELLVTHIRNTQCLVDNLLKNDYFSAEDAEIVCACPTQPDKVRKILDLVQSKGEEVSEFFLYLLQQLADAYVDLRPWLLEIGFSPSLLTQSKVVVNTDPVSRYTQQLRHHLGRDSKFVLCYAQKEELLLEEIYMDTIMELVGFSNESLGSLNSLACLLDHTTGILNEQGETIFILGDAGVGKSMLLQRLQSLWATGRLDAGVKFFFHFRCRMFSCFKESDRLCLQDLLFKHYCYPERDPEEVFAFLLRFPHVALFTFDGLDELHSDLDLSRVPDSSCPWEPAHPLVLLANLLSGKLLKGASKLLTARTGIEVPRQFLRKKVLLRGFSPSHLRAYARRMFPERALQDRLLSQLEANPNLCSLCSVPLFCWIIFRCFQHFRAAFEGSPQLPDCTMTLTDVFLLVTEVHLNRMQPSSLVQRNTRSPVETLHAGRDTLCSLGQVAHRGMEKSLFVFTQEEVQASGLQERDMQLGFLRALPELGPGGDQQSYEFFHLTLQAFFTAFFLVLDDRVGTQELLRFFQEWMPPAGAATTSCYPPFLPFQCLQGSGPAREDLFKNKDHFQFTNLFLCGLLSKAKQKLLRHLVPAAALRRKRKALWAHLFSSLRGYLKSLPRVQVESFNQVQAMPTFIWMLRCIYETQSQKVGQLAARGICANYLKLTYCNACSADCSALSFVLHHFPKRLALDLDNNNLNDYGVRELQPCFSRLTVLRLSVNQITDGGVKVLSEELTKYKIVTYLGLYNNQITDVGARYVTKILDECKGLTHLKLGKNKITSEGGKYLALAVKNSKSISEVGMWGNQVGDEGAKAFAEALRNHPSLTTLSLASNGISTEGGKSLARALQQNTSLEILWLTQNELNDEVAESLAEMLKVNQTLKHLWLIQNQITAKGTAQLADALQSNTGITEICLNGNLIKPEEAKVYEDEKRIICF
Summary of the method: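 HEK293 cells cotransfected with human NOD1 and an NF-κB/AP-1-inducible SEAP reporter, exposed to compounds at 10 μM for 48 h. SEAP is read at 650 nm with QUANTI-Blue. Diaminopimelic acid derivatives serve as NOD1 positive controls. Dunnett's test is used versus untreated cells.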

Mus musculus = experiment: Immuno-stimulatory activity in ICR mouse assessed as induction of GM-progenitor cell proliferation in serum at […], sc using liposomal formulation measured after 6 hrs; type: functional, organism-based
Summary of the method: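 Female ICR mice, 3 months old, four per group, given liposomal preparations sc at 100 nmol per dose in 200 μL. Serum collected 6 h later and added to cultured granulocyte–monocyte progenitors. GM-CFU colonies counted, with serum-free cells as baseline. Dunnett's test is used versus the infusion-solution control.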

[6] = biological target: NACHT, LRR and PYD domains-containing protein 3 (Homo sapiens, UniProt Q96P20); experiment: Agonist activity at NLRP3 in human […] cells assessed as induction of LPS-induced IL-1beta secretion by HEK-Blue reporter cell based assay
Summary of the method: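 THP1-Null cells stimulated with compounds; mature IL-1β released is detected with HEK-Blue IL-1β cells through SEAP reporter activity in the supernatant, read colorimetrically with QUANTI-Blue. ATP serves as positive standard. Untreated HEK-Blue IL-1β cells serve as negative control; comparison by ANOVA with Dunnett's test.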

Oryctolagus cuniculus [7] = experiment: Pyrogenic activity in New Zealand albino rabbit assessed as change in maximum body temperature at 100 nmol/kg, sc using liposomal formulation measured at 30 mins time intervals for 9 to 24 hrs (reference value: 0.2 degC); type: toxicity, organism-based; conditions: in vivo; summary of the method: as §1
Oryctolagus cuniculus [8] = experiment: Toxicity in Chinchilla rabbit assessed as necrosis at site of application at 100 nmol/kg, iv using micellar formulation measured up to 2 months post dose; type: organism-based; conditions: in vivo
Oryctolagus cuniculus [9] = experiment: Toxicity in Chinchilla rabbit assessed as behavioral changes at 100 nmol/kg, iv using micellar formulation measured up to 2 months post dose; type: organism-based; conditions: in vivo
Oryctolagus cuniculus [10] = experiment: Toxicity in New Zealand albino rabbit assessed as weight loss at 100 nmol/kg, sc using liposomal formulation measured up to 2 months post dose; type: organism-based; conditions: in vivo
Oryctolagus cuniculus [11] = experiment: Toxicity in New Zealand albino rabbit assessed as skin irritation at 100 nmol/kg, sc using liposomal formulation measured up to 2 months post dose; type: organism-based; conditions: in vivo
Oryctolagus cuniculus [12] = experiment: Toxicity in New Zealand albino rabbit assessed as necrosis at site of application at 100 nmol/kg, sc using liposomal formulation measured up to 2 months post dose; type: organism-based; conditions: in vivo
Oryctolagus cuniculus [13] = experiment: Toxicity in New Zealand albino rabbit assessed as behavioral changes at 100 nmol/kg, sc using liposomal formulation measured up to 2 months post dose; type: organism-based; conditions: in vivo
[14] = biological target: Nucleotide-binding oligomerization domain-containing protein 2 (Homo sapiens) (UniProt Q9HC29); experiment: Agonist activity at human NOD2 receptor expressed in mouse Raw-Blue reporter cells at 10 uM after 48 hrs in presence of gefitinib by SEAP reporter gene assay; type: cell-based
[15] = biological target: Nucleotide-binding oligomerization domain-containing protein 2 (Homo sapiens) (UniProt Q9HC29); experiment: Agonist activity at human NOD2 receptor expressed in mouse Raw-Blue reporter cells at 10 uM after 24 hrs in presence of GSK717 by SEAP reporter gene assay

Chain of Nucleotide-binding oligomerization domain-containing protein 2 (Homo sapiens) (Q9HC29 whole entry, the tested form may be a part): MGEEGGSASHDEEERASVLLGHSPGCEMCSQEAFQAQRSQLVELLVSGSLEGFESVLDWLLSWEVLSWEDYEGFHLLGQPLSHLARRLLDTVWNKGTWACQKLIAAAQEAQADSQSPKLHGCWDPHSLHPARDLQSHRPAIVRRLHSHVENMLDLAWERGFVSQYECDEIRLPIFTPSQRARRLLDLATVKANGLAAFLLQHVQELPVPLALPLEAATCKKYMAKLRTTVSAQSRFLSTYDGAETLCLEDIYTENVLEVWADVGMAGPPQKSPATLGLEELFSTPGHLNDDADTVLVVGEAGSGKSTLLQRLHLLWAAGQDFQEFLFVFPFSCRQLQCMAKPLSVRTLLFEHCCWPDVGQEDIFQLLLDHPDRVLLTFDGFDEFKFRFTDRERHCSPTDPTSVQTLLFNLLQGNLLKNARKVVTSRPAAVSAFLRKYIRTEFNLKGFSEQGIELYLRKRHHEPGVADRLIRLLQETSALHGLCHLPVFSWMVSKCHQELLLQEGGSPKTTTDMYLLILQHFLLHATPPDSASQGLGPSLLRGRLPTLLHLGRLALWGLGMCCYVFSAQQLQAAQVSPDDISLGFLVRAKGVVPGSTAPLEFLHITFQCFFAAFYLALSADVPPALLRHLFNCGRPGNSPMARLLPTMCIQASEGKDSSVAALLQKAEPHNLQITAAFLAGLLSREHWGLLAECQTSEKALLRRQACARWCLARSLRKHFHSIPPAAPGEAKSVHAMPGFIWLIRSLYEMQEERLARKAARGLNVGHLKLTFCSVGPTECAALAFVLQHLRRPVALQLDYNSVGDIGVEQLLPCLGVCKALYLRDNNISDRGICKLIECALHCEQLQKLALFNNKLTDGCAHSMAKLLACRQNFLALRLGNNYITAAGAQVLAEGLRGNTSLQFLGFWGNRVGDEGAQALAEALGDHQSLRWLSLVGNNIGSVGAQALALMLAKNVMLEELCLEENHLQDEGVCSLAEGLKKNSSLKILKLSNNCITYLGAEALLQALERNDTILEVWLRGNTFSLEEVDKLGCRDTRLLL
Chain of NACHT, LRR and PYD domains-containing protein 3 (Q96P20 whole entry, the tested form may be a part): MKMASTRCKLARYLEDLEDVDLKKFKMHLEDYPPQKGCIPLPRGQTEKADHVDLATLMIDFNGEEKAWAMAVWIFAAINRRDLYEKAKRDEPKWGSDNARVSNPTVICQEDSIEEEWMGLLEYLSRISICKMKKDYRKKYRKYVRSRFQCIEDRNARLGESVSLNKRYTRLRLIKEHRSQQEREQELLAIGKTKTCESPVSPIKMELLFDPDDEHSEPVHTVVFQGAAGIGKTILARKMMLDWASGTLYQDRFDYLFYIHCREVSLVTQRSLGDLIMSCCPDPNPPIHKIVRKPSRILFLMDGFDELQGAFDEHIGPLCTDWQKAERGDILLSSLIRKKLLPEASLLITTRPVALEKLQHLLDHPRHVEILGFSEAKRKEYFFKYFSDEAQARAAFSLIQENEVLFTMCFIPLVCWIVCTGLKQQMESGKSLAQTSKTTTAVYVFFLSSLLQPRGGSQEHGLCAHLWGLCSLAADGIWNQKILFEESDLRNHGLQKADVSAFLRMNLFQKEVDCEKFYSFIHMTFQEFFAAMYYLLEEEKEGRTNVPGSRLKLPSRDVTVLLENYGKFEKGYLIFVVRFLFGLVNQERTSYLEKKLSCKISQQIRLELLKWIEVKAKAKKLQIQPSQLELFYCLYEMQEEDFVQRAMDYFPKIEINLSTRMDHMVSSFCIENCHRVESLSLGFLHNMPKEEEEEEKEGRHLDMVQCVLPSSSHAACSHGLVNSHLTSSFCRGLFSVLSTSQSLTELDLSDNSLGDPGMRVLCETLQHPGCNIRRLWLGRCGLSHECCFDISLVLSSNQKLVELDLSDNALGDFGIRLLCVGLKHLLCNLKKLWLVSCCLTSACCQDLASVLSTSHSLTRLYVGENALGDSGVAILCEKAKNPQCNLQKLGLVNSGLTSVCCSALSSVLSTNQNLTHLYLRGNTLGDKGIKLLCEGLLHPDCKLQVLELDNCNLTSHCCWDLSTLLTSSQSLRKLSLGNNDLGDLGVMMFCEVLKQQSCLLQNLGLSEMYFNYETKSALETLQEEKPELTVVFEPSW

SMILES | Activity [4] | Activity [5] | Activity [6] | Activity [14] | Activity [15] | deltaT (Oryctolagus cuniculus [1]) [°C] | Activity (Oryctolagus cuniculus [2]) | Activity (Oryctolagus cuniculus [3]) | Activity (Mus musculus) | deltaT (Oryctolagus cuniculus [7]) [°C] | Activity (Oryctolagus cuniculus [8]) | Activity (Oryctolagus cuniculus [9]) | Activity (Oryctolagus cuniculus [10]) | Activity (Oryctolagus cuniculus [11]) | Activity (Oryctolagus cuniculus [12]) | Activity (Oryctolagus cuniculus [13])
CCCCCCCCCCCCCCCCCC(=O)NCCCC[C@H](NC(=O)CC[C@@H](NC(=O)[C@H](CC)NC(=O)CO[C@H]1[C@H](O)[C@@H](CO)OC(O)[C@@H]1NC(C)=O)C(N)=O)C(=O)O (some centres not stated) | Active | inactive | Active | inactive | inactive | 0.4 | Non-Toxic | Non-Toxic | Active | 0.5 | Non-Toxic | Non-Toxic | Non-Toxic | Non-Toxic | Non-Toxic | Non-Toxic
CCCCCCCCCCCCCCCCCC(=O)OC[C@H]1OC(O)[C@H](NC(C)=O)[C@@H](OCC(=O)N[C@@H](CC)C(=O)N[C@H](CCC(=O)O)C(N)=O)[C@@H]1O (some centres not stated) | Active | inactive | Active | inactive | inactive | 0.6 | Non-Toxic | Non-Toxic | Active | 0.6 | Non-Toxic | Non-Toxic | Non-Toxic | Non-Toxic | Non-Toxic | Non-Toxic
CCCCCCCCCCCCCCC(CCCCCCCCCCCCCC)C(=O)NCCCC[C@H](NC(=O)CC[C@@H](NC(=O)[C@H](CC)NC(=O)CO[C@H]1[C@H](O[C@@H]2O[C@H](CO)[C@@H](O)[C@H](O)[C@H]2NC(C)=O)[C@@H](CO)OC(O)[C@@H]1NC(C)=O)C(N)=O)C(=O)O (some centres not stated) | Active | inactive | Active | inactive | inactive | 0.4 | Non-Toxic | Non-Toxic | Active | 0.5 | Non-Toxic | Non-Toxic | Non-Toxic | Non-Toxic | Non-Toxic | Non-Toxic
Nc1ncnc2c1ncn2[C@@H]1O[C@H](COP(=O)(O)OP(=O)(O)OP(=O)(O)O)[C@@H](O)[C@H]1O [ADENOSINE TRIPHOSPHATE] |  |  | Active |  |  |  |  |  |  |  |  |  |  |  |  | 
CCCCCCCCCCCCCCCCCC(=O)NCCCC[C@H](NC(=O)CC[C@@H](NC(=O)[C@H](CC)NC(=O)CO[C@H]1[C@H](O[C@@H]2O[C@H](CO)[C@@H](O)[C@H](O)[C@H]2NC(C)=O)[C@@H](CO)OC(O)[C@@H]1NC(C)=O)C(N)=O)C(=O)O (some centres not stated) | Active | inactive | Active | inactive | inactive | 0.5 | Non-Toxic | Non-Toxic | Active | 0.4 | Non-Toxic | Non-Toxic | Non-Toxic | Non-Toxic | Non-Toxic | Non-Toxic
C[C@H](N)C(=O)N[C@H](CCC(=O)NC12CC3CC(CC(C3)C1)C2)C(N)=O | inactive |  |  |  |  |  |  |  |  |  |  |  |  |  |  | 
CCCCCCCCCCCCCCCCCC(=O)N[C@H]1[C@H](O[C@H]2[C@H](OCC(=O)N[C@@H](CC)C(=O)N[C@H](CCC(=O)O)C(N)=O)[C@@H](NC(C)=O)C(O)O[C@@H]2CO)O[C@H](CO)[C@@H](O)[C@@H]1O (some centres not stated) | Active | inactive | Active | inactive | inactive | 0.5 | Non-Toxic | Non-Toxic | Active | 0.4 | Non-Toxic | Non-Toxic | Non-Toxic | Non-Toxic | Non-Toxic | Non-Toxic

Second part, led by results:

Activity [4] | Activity [5] | Activity [6] | Activity [14] | Activity [15] | SMILES | deltaT (Oryctolagus cuniculus [1]) [°C] | Activity (Oryctolagus cuniculus [2]) | Activity (Oryctolagus cuniculus [3]) | Activity (Mus musculus) | deltaT (Oryctolagus cuniculus [7]) [°C] | Activity (Oryctolagus cuniculus [8]) | Activity (Oryctolagus cuniculus [9]) | Activity (Oryctolagus cuniculus [10]) | Activity (Oryctolagus cuniculus [11]) | Activity (Oryctolagus cuniculus [12]) | Activity (Oryctolagus cuniculus [13])
Active |  |  |  |  | C[C@H](NC(=O)[C@@H](C)O[C@H]1[C@H](O)[C@@H](CO)OC(O)[C@@H]1NC(=O)CO)C(=O)N[C@H](CCC(=O)O)C(N)=O (some centres not stated) |  |  |  |  |  |  |  |  |  |  | 
Active |  |  | inactive | inactive | CCCCCCCCCCCCCCCCCC(=O)OC[C@H]1OC(O)[C@H](NC(C)=O)[C@@H](O[C@H](C)C(=O)N[C@@H](C)C(=O)N[C@H](CCC(=O)O)C(N)=O)[C@@H]1O (some centres not stated) |  |  |  |  |  |  |  |  |  |  | 
Active | inactive | Active | inactive | inactive | CCCCCCCCCCCCCCC(CCCCCCCCCCCCCC)C(=O)OC[C@H]1OC(O)[C@H](NC(C)=O)[C@@H](OCC(=O)N[C@@H](CC)C(=O)N[C@H](CCC(=O)O)C(N)=O)[C@@H]1O (some centres not stated) | 0.6 | Non-Toxic | Non-Toxic | Active | 0.5 | Non-Toxic | Non-Toxic | Non-Toxic | Non-Toxic | Non-Toxic | Non-Toxic
